Assay outcomes: PubChem, Broad Institute
An excerpt weighted towards active compounds, which were near 2.4% of everything screened.
dFosB act-1 = enhances mouse delta FosB homodimer DNA binding | 340,000 compounds, 0.99% hits | activation, % at 25 µM | P13346 | AID 493131 | purified delta FosB, TAMRA-CDK5 oligo fluorescence polarization; percent of positive-control signal above neutral wells;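 active means mean activation above about 17%, with every replicate also reaching it, limit read from the data, passing the limit was not always enough; inconclusive means only one of the two conditions met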
Target sequence (P13346 whole entry, looked up): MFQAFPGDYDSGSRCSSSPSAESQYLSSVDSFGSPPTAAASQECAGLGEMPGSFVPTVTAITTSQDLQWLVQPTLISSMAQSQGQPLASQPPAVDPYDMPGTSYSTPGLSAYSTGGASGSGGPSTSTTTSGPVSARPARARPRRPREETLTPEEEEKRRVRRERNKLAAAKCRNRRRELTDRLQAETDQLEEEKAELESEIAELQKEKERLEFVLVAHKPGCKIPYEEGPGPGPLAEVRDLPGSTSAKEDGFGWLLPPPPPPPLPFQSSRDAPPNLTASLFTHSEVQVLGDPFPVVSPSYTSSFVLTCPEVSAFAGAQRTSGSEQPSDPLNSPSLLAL
Rtt109 Vps75 = C. albicans Rtt109 histone acetyltransferase inhibition | Q5AAJ8 | purified Rtt109/Vps75, ThioGlo CoA-SH fluorescence, 4 h | inhibition, % at 34.9 µM | 330,000 compounds, 0.16% hits;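 active means inhibition of at least 50% in every replicate; inconclusive means best replicate reaches 50% inhibition but some replicates fall short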
Target sequence (Q5AAJ8 whole entry, looked up): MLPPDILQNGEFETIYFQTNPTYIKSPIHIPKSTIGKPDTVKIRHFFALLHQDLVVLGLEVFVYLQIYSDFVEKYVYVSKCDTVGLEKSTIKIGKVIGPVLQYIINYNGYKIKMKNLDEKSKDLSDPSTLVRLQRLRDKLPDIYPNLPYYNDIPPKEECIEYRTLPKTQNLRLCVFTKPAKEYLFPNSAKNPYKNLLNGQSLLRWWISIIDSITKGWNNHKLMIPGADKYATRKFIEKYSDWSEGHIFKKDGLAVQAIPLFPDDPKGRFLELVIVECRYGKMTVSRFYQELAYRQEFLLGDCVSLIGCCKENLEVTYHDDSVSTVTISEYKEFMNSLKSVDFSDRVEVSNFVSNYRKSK
INS-1E GSIS act = primary screen for activators of insulin secretion dependent on glucose, INS-1E cells, GLuc reporter luminescence; INS-1E GLuc reporter insulin secretion, 2-3 h; activation, % at 16.6 µM; 370,000 compounds, 0.61% hits; AID 743287;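 active means lowest replicate activation of at least 40%, so every replicate reaches that level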
Env fusion inh = HIV envelope-mediated fusion inhibition; HeLa-JRFL Env/CEM21 cell fusion, luciferase; inhibition, % at 12.3 µM; 360,000 compounds, 1.1% hits; AID 651610;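 active means mean replicate inhibition score of at least 50 and every replicate individually at or above 50; inconclusive means only one of the two criteria met; inactive means mean below 50 and not all replicates reaching 50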
Cneo AK release = causes C. neoformans cell lysis; lysis activity, % at 15 µM; adenylate kinase release luminescence, 4 h; normalised: neutral wells 0, clomiphene wells 100; 360,000 compounds, 0.2% hits;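 active means mean lysis activity across replicates of at least 80%, whatever share of replicates individually reach that level; inactive means mean lysis activity below 80%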
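Signal: Adenylate kinase release luminescence | Assay system: Log-phase Cryptococcus neoformans yeast cells | Input: Cells at 5 × 10^6 per mL | Buffer or medium: Fresh YPD growth medium | Compound: Single dose | Schedule: Static 4 h at 37 °C with compound, 1 h detection | Controls: Clomiphene | Read-out: Luminescence rise reflecting yeast cell lysis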
miR122 inh = miR-122 inhibition in Huh7 cells; Huh7 miR-122 Renilla luciferase sensor, 48 h; neutral wells = 0, positive control = 100; activation (reporter increase), % at 12.5 µM; 340,000 compounds, 0.3% hits; AID 602342;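 active means mean replicate activation score at least 90 and every replicate individually at or above 90; inconclusive means only one of the two criteria met; inactive means neither criterion met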;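 further: higher luciferase means less miR-122 activity so hits act as miR-122 inhibitors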
dFosB act-2 = enhances mouse delta FosB homodimer binding to DNA | shares compounds with dFosB act-1 | activation, % at 24.9 µM | purified delta FosB, TAMRA-CDK5 oligo fluorescence polarization; normalised: neutral wells 0, positive control 100 | 2,400 tested, under 10 active;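 active means highest replicate activation at or above 34% and every replicate reaching that threshold; inconclusive means meets only one of the two criteria; inactive means meets neither criterion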;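 further: higher polarization means more probe DNA bound by delta FosB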
Numbers stand for hits; n = inactive; u = inconclusive; x = not tested or not shown; [ ] = another dose, or the depositor's remark.

SMILES | dFosB act-1 | Rtt109 Vps75 | INS-1E GSIS act | Env fusion inh | Cneo AK release | miR122 inh | others
COc1ccc(-c2cc(=O)oc3c(C)c(OC(C)C(=O)Nc4ccc(CN5CCOCC5)cc4)ccc23)cc1 (configuration not stated) | 43 | n | n | n | n | x | dFosB act-2=n
CC(=O)c1c(C)[nH]c(C(=O)OCc2c(F)cccc2Cl)c1C | 21 | n | n | n | x | n | dFosB act-2=n
O=C(C[C@H]1CC[C@@H]2[C@H](COC[C@H](O)CN2S(=O)(=O)c2cccc(Cl)c2)O1)Nc1ccccc1 | x | x | n | x | n | n
NC(=O)c1ccc(NC(=O)COC(=O)/C=C/c2ccc3c(c2)OCO3)cc1 | 24 | n | n | n | n | n | dFosB act-2=n
Cc1cccc(/C=N/NC(=O)c2ccc(NC(=O)c3ccc(Cl)cc3)cc2)n1 | 41 | n | n | n | n | x | dFosB act-2=n
O=C(c1ccc(F)cc1)n1c(NCc2ccccc2)n[nH]c1=S | 35 | n | n | n | n | n | dFosB act-2=n
O=C1C(Oc2ccccc2)C(c2cccs2)N1Cc1ccc2c(c1)OCO2 (configuration not stated) | n | n | n | x | n | n
COc1ccc(C(=O)NN(C)c2nc(-c3ccccc3)nnc2C(F)(F)F)cc1 | 68 | n | x | x | n | n | dFosB act-2=n
CCc1ccccc1NC(=O)Cn1nnc(C(=O)NCc2cccs2)c1N | 40 | n | n | n | x | x | dFosB act-2=n
CN1C(=O)c2cc(NC(=O)c3ccc(Cl)cc3)ccc2OC[C@@H]2O[C@H](CC(=O)NCc3cccc(F)c3)CC[C@H]21 | x | x | n | x | n | n
Cc1cc(C)cc(NC(=O)CSc2nnc(NC(=O)C3CC3)s2)c1 | 28.2 | n | n | n | n | n | dFosB act-2=n
Clc1ccc(/C=C/c2nc3ccccc3[nH]2)c(Cl)c1 | n | n | x | n | n | n
CCc1ccc(OCC(=O)NC(=S)Nc2ccc(C(C)=O)cc2)c(Br)c1 | n | n | n | x | n | n
COC(=O)c1ccc(C2c3[nH]c4ccccc4c3C[C@H]3C(=O)N(C4CC4)CC(=O)N23)cc1 (some centres not stated) | n | n | x | n | x | x
CCCCn1nc(C(=O)NC2CCCCCC2)c2ccccc2c1=O | n | n | n | n | n | n
Cc1cc(C(=O)CN2C(=O)c3ccccc3S2(=O)=O)c(C)n1-c1ccccc1 | n | n | x | x | n | n
COc1ccccc1-c1oc2ccccc2c1C#CC1(N)CCCCC1 | 24 | n | x | n | n | n | dFosB act-2=n
CCOc1ccc(-n2nnc3c(=O)n(CC(=O)NCc4ccco4)cnc32)cc1 | 22 | n | n | n | n | n | dFosB act-2=n
Fc1ccc(N2CCN(C3=Nc4cccc5cccc3c45)CC2)cc1 | 22.5 | n | n | n | x | x | dFosB act-2=n
C[C@H]1CN([C@@H](C)CO)S(=O)(=O)c2ccc(C#CC3CC3)cc2O[C@@H]1CN(C)Cc1cncnc1 | x | x | n | n | x | n
C/C(=N\NC(=O)c1ccncc1)c1ccc(N2CCOCC2)cc1 | n | n | n | x | n | n
O=C(C[C@H]1C=C[C@@H](NC(=O)c2cccc(F)c2)[C@@H](CO)O1)NCCN1CCCC1 | x | x | n | n | n | x
O=C1c2cccc3cccc(c23)C(=O)N1c1ccc2ncccc2c1 | 36 | n | x | n | n | n | dFosB act-2=n
O=C(NCc1ccco1)c1ccc(N2CCCCC2)c([N+](=O)[O-])c1 | n | n | n | n | n | n
O=C(CN(Cc1ccc(Cl)cc1)C(=O)CN1C(=O)COc2ccccc21)NC1CCCC1 | 29 | n | n | n | n | n | dFosB act-2=n
SMILES | dFosB act-1 | Rtt109 Vps75 | INS-1E GSIS act | Env fusion inh | Cneo AK release | miR122 inh | others
CCc1cc2ccc(C)c(C)c2nc1SCC(=O)NNC(=O)c1ccco1 | 27.6 | n | n | n | x | n | dFosB act-2=n
C/C=C/c1cccc(-c2nc(C(=O)N3CCN(C)CC3)cc3c2[C@H](CCO)N(C(=O)NC(C)C)C3)c1 | x | x | n | x | x | x
CCOC(=O)c1c(NC(=O)CSc2nnc(CNc3ccc(F)cc3)o2)sc(C)c1C | n | n | x | u | n | n
COc1ccccc1NC(=O)Cn1nnc(C(=O)NCc2cccs2)c1N | 22 | n | x | n | n | n | dFosB act-2=n
CC(=O)c1nn(-c2ccccc2)cc1C(=O)c1ccc(C)cc1 | x | x | x | n | n | n
Nc1c(C(=O)NCc2cccs2)nnn1CC(=O)Nc1cccc(Cl)c1 | 20.8 | n | n | n | x | x | dFosB act-2=n
CC(C)CC#Cc1ccc([C@@H]2[C@H](CO)N3C(=O)CN(C(=O)NC4CCCC4)C[C@@H]23)cc1 | x | x | n | x | x | x
O=C(Nc1ccc(-c2cc3ccccc3oc2=O)c(Cl)c1)c1cccnc1 | 84 | n | n | x | n | n | dFosB act-2=n
OC[C@H]1[C@H](c2ccc(C#CC3CCCC3)cc2)[C@@H]2CN(CCC(F)(F)F)CCCCN12 | x | x | n | x | n | n
C[C@H]1CCCCO[C@H](CN(C)Cc2ccc3c(c2)OCO3)[C@@H](C)CN([C@@H](C)CO)C(=O)c2cc(NC(=O)Nc3cccc4ccccc34)ccc2O1 | x | x | n | n | n | n
CCOc1ccc(CC(=O)Nc2c(C(=O)Nc3ccccc3)oc3ccccc23)cc1OCC | 27 | n | x | n | n | n | dFosB act-2=n
Cc1cc(C)c2sc(NC(=O)c3ccc(N4C(=O)CCC4=O)cc3)nc2c1 | 80 | n | n | n | x | x | dFosB act-2=n
C[C@H](O)[C@@H]1C(=O)N2CCc3ccc(-c4ccccc4)cc3[C@@H]2C[C@@H]1N(C)C(=O)NC1CCCCC1 | n | n | n | n | n | n
Cc1ccc(-c2nsc(SCC(=O)Nc3ccc4c(c3)OCO4)n2)cc1 | 24 | n | n | n | x | x | dFosB act-2=n
COc1cccc(/C=N/NC(=O)c2ccc(COc3ccc(Cl)cc3Cl)o2)c1 | n | n | x | x | n | n
CCCCN(Cc1ccccc1)S(=O)(=O)c1cc(Br)cc2c1N(C(C)=O)C(C)C2 (configuration not stated) | n | n | x | 63.1 | n | n
Cc1ccc(NC(=O)CCC(=O)NNC(=O)COc2cccc3ccccc23)c(C)c1 | 33 | n | n | x | n | n | dFosB act-2=n
O=C(c1cccc(OCc2ccccc2)c1)N1CCOCC1 | n | n | n | n | n | n
CN(C)S(=O)(=O)c1ccc2oc(SCC(=O)c3c(N)n(C4CC4)c(=O)[nH]c3=O)nc2c1 | 20 | n | n | n | n | x | dFosB act-2=n
Cc1ccc(Nc2nc(N)nc(CSc3nnc(-c4ccncc4)o3)n2)cc1 | 66 | n | x | n | n | n | dFosB act-2=n
Cc1ccc(S(=O)(=O)N2CCCCC2)cc1C(=O)OCC(=O)N1c2ccccc2NC(=O)C1(C)C | n | n | n | u | n | x
C[C@H]1CN([C@@H](C)CO)C(=O)Cc2cc(NS(=O)(=O)c3cn(C)cn3)ccc2O[C@@H]1CN(C)Cc1ccc(C(=O)O)cc1 | x | x | n | n | n | n
CO[C@H]1CN(C)C(=O)c2ccc(NS(=O)(=O)c3ccc(Cl)cc3)cc2OC[C@@H](C)NC[C@H]1C | x | x | n | x | n | n
